From ChEMBL document CHEMBL1139005, “Branched diacylglycerol-lactones as potent protein kinase C ligands and alpha-secretase activators” (J Med Chem, 2006)
pKi: −log10 of the molar value.

Legend:
W4 (Rattus norvegicus) = assay: Activation of alpha secretase assessed by sAPPalpha secretion in W4 cells relative to control; set-up: concentration or dose not given beside the values
[1] = target: Protein kinase C alpha type (Homo sapiens, UniProt P17252); assay: Displacement of [20-3H]PDBu from recombinant PKC alpha in presence of phosphatidylserine
In short: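 Competition for bound [20-3H]phorbol 12,13-dibutyrate on recombinant PKC-α with phosphatidylserine present; IC50 obtained by fitting points to the theoretical competition curve, then converted to Ki.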

CC(C)CC(C/C=C1/CC(CO)(COC(=O)C(C)(C)C)OC1=O)CC(C)C (configuration not stated)
Activity (W4 (Rattus norvegicus)): 177%

CC(C)CCC1(CCC(C)C)CC(CO)(COC(=O)C(C)(C)C)OC1=O (configuration not stated)
pKi [1]: 4.74

CC(C)CC(C/C=C1\CC(CO)(COC(=O)CC(C(C)C)C(C)C)OC1=O)CC(C)C (configuration not stated)
Activity (W4 (Rattus norvegicus)): 225%

CCCCCC(=O)OCC1(CO)C/C(=C\CC(CC(C)C)CC(C)C)C(=O)O1 (configuration not stated)
pKi [1]: 8.21

CCCCCC(=O)OCC1(CO)C/C(=C/CC(CC(C)C)CC(C)C)C(=O)O1 (configuration not stated)
pKi [1]: 8.42

CC(C)CC(C/C=C1\CC(CO)(COC(=O)c2ccccc2)OC1=O)CC(C)C (configuration not stated)
Activity (W4 (Rattus norvegicus)): 131% | pKi [1]: 7.79

CC(C)CC(C/C=C1/CC(CO)(COC(=O)c2ccccc2)OC1=O)CC(C)C (configuration not stated)
Activity (W4 (Rattus norvegicus)): 157% | pKi [1]: 8.18

CCCCCCCC(=O)OCC1(CO)C/C(=C/CC(CC(C)C)CC(C)C)C(=O)O1 (configuration not stated)
Activity (W4 (Rattus norvegicus)): 158% | pKi [1]: 8.30

CCCCCC(=O)OCC1(CO)CC/C(=C\CC(CC(C)C)CC(C)C)C(=O)O1 (configuration not stated)
pKi [1]: 6.83

CC(C)CC(C/C=C1\CC(/C=C/C(=O)OC(C)(C)C)(CO)OC1=O)CC(C)C (configuration not stated)
pKi [1]: 6.76

CC(C)CC(C/C=C1/CCC(CO)(COC(=O)C(C)(C)C)OC1=O)CC(C)C (configuration not stated)
pKi [1]: 7.55

CC(C)=CCC1(CC=C(C)C)CC(CO)(COC(=O)C(C)(C)C)OC1=O (configuration not stated)
pKi [1]: 5.68

CC(C)CC(C/C=C1\CC(CO)(COC(=O)C(C)(C)C)OC1=O)CC(C)C (configuration not stated)
Activity (W4 (Rattus norvegicus)): 133%

CC(C)CC(C/C=C1\CC(/C=C\C(=O)OC(C)(C)C)(CO)OC1=O)CC(C)C (configuration not stated)
pKi [1]: 4.66

CCCCCCCC(=O)OCC1(CO)C/C(=C\CC(CC(C)C)CC(C)C)C(=O)O1 (configuration not stated)
Activity (W4 (Rattus norvegicus)): 141% | pKi [1]: 8.22

CC(C)CC(C/C=C1/CC(CO)(COC(=O)CC(CC(C)C)CC(C)C)OC1=O)CC(C)C (configuration not stated)
pKi [1]: 8.16

CC(C)CC(C/C=C1\CCC(CO)(COC(=O)C(C)(C)C)OC1=O)CC(C)C (configuration not stated)
pKi [1]: 7.32

CC(C)CC(C/C=C1/C[C@@](CO)(COC(=O)C(C)(C)C)OC1=O)CC(C)C
Activity (W4 (Rattus norvegicus)): 209% | pKi [1]: 8.84

CCCCCCCC(=O)OCC1(CO)CC/C(=C\CC(CC(C)C)CC(C)C)C(=O)O1 (configuration not stated)
pKi [1]: 6.89

CCCC(=O)O[C@@H]1[C@@H](C)[C@@]2(O)[C@@H](C=C(CO)C[C@]3(O)C(=O)C(C)=C[C@@H]23)[C@@H]2C(C)(C)[C@]12OC(=O)CCC
Activity (W4 (Rattus norvegicus)): 185%

CC(C)CC(C/C=C1/CC(/C=C/C(=O)OC(C)(C)C)(CO)OC1=O)CC(C)C (configuration not stated)
Activity (W4 (Rattus norvegicus)): 200% | pKi [1]: 7.74
